Results as given in ChEMBL document CHEMBL3098111, “Discovery of 2,5-diarylnicotinamides as selective orexin-2 receptor antagonists (2-SORAs)” (Bioorg Med Chem Lett, 2013).

Tests used:
Orexin receptor type 2 [1] = biological target: T1, Orexin receptor type 2 (Homo sapiens, UniProt O43614); experiment: Displacement of [3H]SB-674042 from human orexin-2 receptor after 60 mins by scintillation counting analysis
T1 sequence (O43614 whole entry): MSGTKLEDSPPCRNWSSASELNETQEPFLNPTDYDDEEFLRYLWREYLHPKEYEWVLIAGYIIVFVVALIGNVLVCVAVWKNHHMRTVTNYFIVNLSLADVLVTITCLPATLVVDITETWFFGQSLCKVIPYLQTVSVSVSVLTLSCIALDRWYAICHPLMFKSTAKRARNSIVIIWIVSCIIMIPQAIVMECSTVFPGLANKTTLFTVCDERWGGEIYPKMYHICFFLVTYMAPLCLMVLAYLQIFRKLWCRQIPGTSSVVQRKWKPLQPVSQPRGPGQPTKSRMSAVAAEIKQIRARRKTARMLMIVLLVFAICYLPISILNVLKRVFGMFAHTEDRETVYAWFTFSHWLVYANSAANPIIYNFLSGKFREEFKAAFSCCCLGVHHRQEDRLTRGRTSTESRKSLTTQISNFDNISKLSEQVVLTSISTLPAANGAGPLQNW
Procedure, shortened: (§1)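 Radioligand binding on membranes from human cells overexpressing the orexin receptor. Inhibition of high-affinity radioligand binding measured and expressed as Ki.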

Homo sapiens = species on record: Homo sapiens; experiment: Selectivity ratio of Ki for human orexin-1 receptor to Ki for human orexin-2 receptor
Procedure, shortened: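 Radioligand binding: a high-affinity radioligand was bound to membranes from human cells overexpressing OX1R or OX2R, and inhibition of that binding was measured and expressed as Ki. The ratio is the OX1R Ki divided by the OX2R Ki.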

[2] = biological target: T2, Orexin/Hypocretin receptor type 1 (Homo sapiens, UniProt O43613); experiment: Displacement of [3H]SB-674042 from human orexin-1 receptor after 60 mins by scintillation counting analysis; procedure, shortened: as §1
T2 sequence (O43613 whole entry): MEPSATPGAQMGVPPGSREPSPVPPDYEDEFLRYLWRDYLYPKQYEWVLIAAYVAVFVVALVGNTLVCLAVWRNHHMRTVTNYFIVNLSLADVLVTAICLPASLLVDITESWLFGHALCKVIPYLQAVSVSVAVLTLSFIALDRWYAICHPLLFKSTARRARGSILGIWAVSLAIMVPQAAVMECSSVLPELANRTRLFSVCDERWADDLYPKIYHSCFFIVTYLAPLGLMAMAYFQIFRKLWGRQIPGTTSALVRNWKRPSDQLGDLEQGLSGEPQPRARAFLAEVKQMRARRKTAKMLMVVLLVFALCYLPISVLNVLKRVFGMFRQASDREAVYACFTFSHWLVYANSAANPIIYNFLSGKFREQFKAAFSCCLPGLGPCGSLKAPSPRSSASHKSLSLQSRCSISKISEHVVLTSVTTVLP

[3] = biological target: L-type calcium channel, phenylalkylamine binding site (Rattus norvegicus, UniProt P22002+P27732+Q02485); experiment: Inhibition of rat L-type calcium channel phenylalkylamine binding site at 10 uM relative to control
MAO-A = MAO-A (Homo sapiens, UniProt P21397); experiment: Inhibition of human MAO-A at 10 uM relative to control
[4] = biological target: 5-hydroxytryptamine receptor 2B (Homo sapiens, UniProt P41595); experiment: Inhibition of human 5-HT2B receptor
[5] = biological target: Voltage-gated inwardly rectifying potassium channel KCNH2 (Homo sapiens, UniProt Q12809); experiment: Inhibition of human ERG
MAO-B = MAO-B (Homo sapiens, UniProt P27338); experiment: Inhibition of human MAO-B at 10 uM relative to control
[6] = AUC in rat EEG model at 15 mg/kg, po; format: ADME, organism-based; design: dose 15 mg/kg, route oral; conditions: in vivo
[7] = biological target: T2, Orexin/Hypocretin receptor type 1; experiment: Antagonist activity at human orexin-1 receptor assessed as inhibition of orexin-A-induced intracellular calcium mobilization after 30 mins by cell-based FLIPR assay; format: functional
Procedure, shortened: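 Cell-based FLIPR functional assay in orexin receptor-expressing cells, with Ca2+ flux as the read-out of orexin-driven receptor activation.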

[8] = Cmax in rat EEG model at 15 mg/kg, po; format: ADME, organism-based; design: dose 15 mg/kg, route oral; conditions: in vivo
D(3) dopamine receptor = D(3) dopamine receptor (Homo sapiens, UniProt P35462); experiment: Inhibition of human dopamine D3 receptor
hERG (KCNH2) [9] = biological target: T3, hERG (KCNH2) (Homo sapiens, UniProt Q12809); experiment: Inhibition of human ERG at 1 uM relative to control
[10] = biological target: L-type calcium channel, benzothiazepine binding site (Rattus norvegicus, UniProt P22002+P27732+Q02485); experiment: Inhibition of rat L-type calcium channel benzothiazepine binding site at 10 uM relative to control
Mu-type opioid receptor = Mu-type opioid receptor (Homo sapiens, UniProt P35372); experiment: Inhibition of human mu opioid receptor
MDR1 (P-gp, ABCB1) = MDR1 (P-gp, ABCB1) (Homo sapiens, UniProt P08183); experiment: Activity at human MDR1 expressed in pig LLC-PK cells assessed as efflux ratio of permeability from basolateral to apical side over apical to basolateral side; format: ADME, cell-based; conditions: LLC-PK1
Orexin receptor type 2 [11] = biological target: T1, Orexin receptor type 2; experiment: Antagonist activity at human orexin-2 receptor assessed as inhibition of orexin-A-induced intracellular calcium mobilization after 30 mins by cell-based FLIPR assay; format: functional
hERG (KCNH2) [12] = biological target: T3, hERG (KCNH2); experiment: Inhibition of human ERG at 0.1 uM relative to control
hERG (KCNH2) [13] = biological target: T3, hERG (KCNH2); experiment: Inhibition of human ERG at 10 nM relative to control
hERG (KCNH2) [14] = biological target: T3, hERG (KCNH2); experiment: Inhibition of human ERG at 10 uM relative to control
[15] = biological target: 5-hydroxytryptamine receptor 1A (Homo sapiens, UniProt P08908); experiment: Inhibition of human 5-HT1A receptor
[16] = Fraction unbound in human plasma by equilibrium dialysis method; format: ADME, cell-free
[17] = Inhibition of rabbit monoamine transporter; design: species or system Oryctolagus cuniculus
[18] = Inhibition of guinea pig adenosine transporter; design: species or system Cavia porcellus
[19] = biological target: 5-hydroxytryptamine receptor 1B (Rattus norvegicus, UniProt P28564); experiment: Inhibition of rat 5-HT1B receptor
Nucleic Acid = experiment: Ratio of drug level in CSF to plasma in rat at 3 mg/kg, po after 1 hr; format: ADME, organism-based; design: dose 3 mg/kg, route oral
[20] = Fraction unbound in rat plasma by equilibrium dialysis method; format: ADME, cell-free
[21] = Lipophilicity, log P of the compound; format: physicochemical; conditions: octanol/water
[22] = biological target: L-type calcium channel, dihydropyridine binding site (Rattus norvegicus, UniProt P22002+P27732+Q02485); experiment: Inhibition of rat L-type calcium channel dihydropyridine binding site at 10 uM relative to control
[23] = Half life in rat; format: ADME, organism-based; conditions: in vivo
[24] = Clearance in rat; format: ADME, organism-based; conditions: in vivo
[25] = Oral bioavailability in rat; format: ADME, organism-based; conditions: in vivo
[26] = Ratio of drug level in brain to plasma in rat at 3 mg/kg, po after 1 hr; format: ADME, organism-based; design: dose 3 mg/kg, route oral; conditions: read-out: BPR
[27] = Bioavailability in rat at 10 mg/kg; format: ADME, organism-based; conditions: in vivo
[28] = Clearance in rat at 10 mg/kg; format: ADME, organism-based; design: dose 10 mg/kg; conditions: in vivo

T3 sequence (Q12809 whole entry): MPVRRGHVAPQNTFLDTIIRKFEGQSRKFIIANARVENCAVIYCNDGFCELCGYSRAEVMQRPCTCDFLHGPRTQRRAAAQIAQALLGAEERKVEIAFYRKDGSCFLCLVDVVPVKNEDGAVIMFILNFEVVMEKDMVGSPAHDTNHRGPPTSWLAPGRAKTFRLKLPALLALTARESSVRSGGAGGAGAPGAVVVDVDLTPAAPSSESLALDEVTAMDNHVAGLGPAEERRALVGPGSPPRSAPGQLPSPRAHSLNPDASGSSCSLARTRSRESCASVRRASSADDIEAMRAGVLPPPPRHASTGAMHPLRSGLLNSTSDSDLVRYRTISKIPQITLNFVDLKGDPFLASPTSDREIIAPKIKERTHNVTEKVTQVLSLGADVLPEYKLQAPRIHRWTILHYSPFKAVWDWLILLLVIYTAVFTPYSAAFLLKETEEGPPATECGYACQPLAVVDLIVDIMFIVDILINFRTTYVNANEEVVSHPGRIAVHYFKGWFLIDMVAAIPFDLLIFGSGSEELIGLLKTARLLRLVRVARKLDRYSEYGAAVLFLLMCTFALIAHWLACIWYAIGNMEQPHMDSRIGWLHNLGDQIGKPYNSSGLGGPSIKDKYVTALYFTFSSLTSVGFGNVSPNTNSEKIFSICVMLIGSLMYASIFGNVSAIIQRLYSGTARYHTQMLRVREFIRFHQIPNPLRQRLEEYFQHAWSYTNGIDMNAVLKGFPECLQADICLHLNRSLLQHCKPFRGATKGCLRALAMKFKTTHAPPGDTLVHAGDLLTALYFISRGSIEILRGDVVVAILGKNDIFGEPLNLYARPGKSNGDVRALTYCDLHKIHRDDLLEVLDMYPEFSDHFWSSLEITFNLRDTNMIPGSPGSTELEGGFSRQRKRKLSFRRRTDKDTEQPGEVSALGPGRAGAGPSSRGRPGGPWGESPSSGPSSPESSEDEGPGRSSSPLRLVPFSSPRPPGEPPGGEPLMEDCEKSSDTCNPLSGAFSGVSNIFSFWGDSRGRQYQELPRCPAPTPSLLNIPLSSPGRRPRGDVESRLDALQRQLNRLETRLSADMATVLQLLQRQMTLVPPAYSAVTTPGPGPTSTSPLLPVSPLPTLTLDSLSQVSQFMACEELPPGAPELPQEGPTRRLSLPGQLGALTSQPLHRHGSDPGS
5-hydroxytryptamine receptor 1B, sequence (P28564 whole entry): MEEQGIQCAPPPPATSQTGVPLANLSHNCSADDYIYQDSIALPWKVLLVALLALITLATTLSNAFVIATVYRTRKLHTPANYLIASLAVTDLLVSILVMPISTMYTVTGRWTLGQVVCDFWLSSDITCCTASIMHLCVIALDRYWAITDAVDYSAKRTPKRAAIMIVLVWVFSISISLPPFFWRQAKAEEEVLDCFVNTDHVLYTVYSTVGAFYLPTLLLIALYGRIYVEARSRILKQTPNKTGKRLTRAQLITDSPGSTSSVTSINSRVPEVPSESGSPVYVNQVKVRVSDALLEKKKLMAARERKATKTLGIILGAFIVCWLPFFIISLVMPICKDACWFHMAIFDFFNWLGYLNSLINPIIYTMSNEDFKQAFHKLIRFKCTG
Mu-type opioid receptor, sequence (P35372 whole entry): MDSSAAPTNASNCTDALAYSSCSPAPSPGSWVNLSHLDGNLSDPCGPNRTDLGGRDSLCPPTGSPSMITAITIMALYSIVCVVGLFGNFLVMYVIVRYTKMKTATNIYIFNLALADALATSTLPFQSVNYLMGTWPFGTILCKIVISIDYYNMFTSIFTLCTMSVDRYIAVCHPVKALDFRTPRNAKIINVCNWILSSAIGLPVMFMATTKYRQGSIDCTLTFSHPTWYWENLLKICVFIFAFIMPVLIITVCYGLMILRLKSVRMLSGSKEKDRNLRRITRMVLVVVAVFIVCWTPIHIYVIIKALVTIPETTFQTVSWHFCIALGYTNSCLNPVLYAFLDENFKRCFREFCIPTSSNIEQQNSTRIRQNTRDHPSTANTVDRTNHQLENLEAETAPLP
D(3) dopamine receptor, sequence (P35462 whole entry): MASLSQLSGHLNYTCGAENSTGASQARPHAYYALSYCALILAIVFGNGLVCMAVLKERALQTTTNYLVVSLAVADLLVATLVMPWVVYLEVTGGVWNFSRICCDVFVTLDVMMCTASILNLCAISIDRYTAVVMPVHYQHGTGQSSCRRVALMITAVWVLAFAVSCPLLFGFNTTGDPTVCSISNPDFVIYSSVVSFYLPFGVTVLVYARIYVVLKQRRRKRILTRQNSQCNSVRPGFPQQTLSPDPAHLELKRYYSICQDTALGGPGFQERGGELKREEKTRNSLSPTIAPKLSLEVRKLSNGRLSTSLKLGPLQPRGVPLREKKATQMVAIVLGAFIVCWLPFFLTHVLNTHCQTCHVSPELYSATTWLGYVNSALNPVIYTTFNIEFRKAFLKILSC
5-hydroxytryptamine receptor 1A, sequence (P08908 whole entry): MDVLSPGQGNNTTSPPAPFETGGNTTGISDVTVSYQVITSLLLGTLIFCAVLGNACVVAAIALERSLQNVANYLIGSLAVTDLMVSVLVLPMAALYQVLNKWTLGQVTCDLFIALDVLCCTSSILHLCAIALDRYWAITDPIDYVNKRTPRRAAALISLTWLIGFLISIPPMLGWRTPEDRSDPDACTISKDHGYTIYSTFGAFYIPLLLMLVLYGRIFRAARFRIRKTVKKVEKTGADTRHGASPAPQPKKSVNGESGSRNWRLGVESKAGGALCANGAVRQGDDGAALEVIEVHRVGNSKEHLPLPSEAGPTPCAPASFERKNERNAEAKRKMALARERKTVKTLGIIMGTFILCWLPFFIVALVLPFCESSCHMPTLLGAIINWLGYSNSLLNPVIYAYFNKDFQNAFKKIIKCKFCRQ
5-hydroxytryptamine receptor 2B, sequence (P41595 whole entry): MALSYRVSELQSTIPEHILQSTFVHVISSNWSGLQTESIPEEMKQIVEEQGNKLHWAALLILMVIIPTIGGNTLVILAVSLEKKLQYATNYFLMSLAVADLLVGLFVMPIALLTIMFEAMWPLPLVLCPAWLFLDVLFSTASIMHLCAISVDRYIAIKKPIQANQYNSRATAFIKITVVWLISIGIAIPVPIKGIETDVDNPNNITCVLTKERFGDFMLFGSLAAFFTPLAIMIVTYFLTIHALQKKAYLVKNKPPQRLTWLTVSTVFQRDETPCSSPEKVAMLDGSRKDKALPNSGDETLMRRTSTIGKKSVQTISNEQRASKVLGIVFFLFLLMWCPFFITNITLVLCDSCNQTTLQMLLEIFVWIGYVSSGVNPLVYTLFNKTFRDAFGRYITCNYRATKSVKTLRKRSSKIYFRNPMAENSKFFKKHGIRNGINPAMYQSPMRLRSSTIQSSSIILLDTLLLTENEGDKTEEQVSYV
MAO-A, sequence (P21397 whole entry): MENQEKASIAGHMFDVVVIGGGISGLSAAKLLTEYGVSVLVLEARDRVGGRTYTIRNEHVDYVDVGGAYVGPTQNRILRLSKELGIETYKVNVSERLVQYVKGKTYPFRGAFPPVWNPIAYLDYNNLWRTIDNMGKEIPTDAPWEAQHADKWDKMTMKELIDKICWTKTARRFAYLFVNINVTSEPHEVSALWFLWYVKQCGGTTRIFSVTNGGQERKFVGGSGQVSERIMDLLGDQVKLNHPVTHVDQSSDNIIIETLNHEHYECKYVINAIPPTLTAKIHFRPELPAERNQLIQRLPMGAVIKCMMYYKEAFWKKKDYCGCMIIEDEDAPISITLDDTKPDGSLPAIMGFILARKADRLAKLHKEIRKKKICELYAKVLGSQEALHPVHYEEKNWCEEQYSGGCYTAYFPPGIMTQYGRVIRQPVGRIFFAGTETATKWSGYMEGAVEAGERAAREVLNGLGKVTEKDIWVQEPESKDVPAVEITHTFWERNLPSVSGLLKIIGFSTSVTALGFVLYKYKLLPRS
MAO-B, sequence (P27338 whole entry): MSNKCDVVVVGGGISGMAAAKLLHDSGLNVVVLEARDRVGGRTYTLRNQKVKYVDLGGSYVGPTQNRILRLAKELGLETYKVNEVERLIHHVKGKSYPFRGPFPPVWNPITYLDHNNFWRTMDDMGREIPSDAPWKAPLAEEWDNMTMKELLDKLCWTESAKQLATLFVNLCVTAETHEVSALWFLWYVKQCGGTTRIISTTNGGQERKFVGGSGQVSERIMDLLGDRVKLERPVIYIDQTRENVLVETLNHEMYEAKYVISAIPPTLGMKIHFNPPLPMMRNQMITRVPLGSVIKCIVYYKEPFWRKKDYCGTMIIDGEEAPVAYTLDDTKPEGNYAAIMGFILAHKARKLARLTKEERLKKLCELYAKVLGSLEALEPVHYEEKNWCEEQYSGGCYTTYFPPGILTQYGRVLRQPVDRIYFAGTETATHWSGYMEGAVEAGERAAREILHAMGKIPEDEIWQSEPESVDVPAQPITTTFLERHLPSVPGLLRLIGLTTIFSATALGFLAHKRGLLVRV

With `COc1ccc(CNC(=O)c2cc(-c3cc(F)cc(Cl)c3)cnc2-c2cccnc2)cc1OC` the Ki (Orexin receptor type 2 [1]) was 0.6 nM, the Ratio Ki (Homo sapiens) was 1810 and the Ki [2] was 1090 nM.

`Cc1cc(C)cc(-c2cnc(-c3cccnc3)c(C(=O)N(C)Cc3ccc4c(c3)OCO4)c2)c1` gave a Ki (Orexin receptor type 2 [1]) of 580 nM, a Ratio Ki (Homo sapiens) of 3.3 and a Ki [2] of 1900 nM.

Work on `COc1ccc(CNC(=O)c2cc(-c3cccc(Cl)c3)cnc2-c2cccnc2)cc1OC` yielded a Ki (Orexin receptor type 2 [1]) of 1.3 nM, a Ratio Ki (Homo sapiens) of 574 and a Ki [2] of 747 nM.

Compound `Cc1cc(C)cc(-c2cnc(-c3cccnc3)c(C(=O)NCc3ccc4c(c3)OCO4)c2)c1` has a Ki (Orexin receptor type 2 [1]) of 17 nM, a Ratio Ki (Homo sapiens) of 208 and a Ki [2] of 3550 nM.

For `Cc1cc(C)cc(-c2cnc(-c3cccnc3)c(C(=O)NCc3ccc(N(C)C)cc3)c2)c1`, the Ki (Orexin receptor type 2 [1]) was 4.8 nM, the Ratio Ki (Homo sapiens) was 174 and the Ki [2] was 833 nM.

Work on `COc1ccc(CNC(=O)c2cc(-c3cc(Cl)cc(Cl)c3)cnc2-c2cccnc2)cc1OC` yielded an inhibition at 10 µM [3] of 4%, an inhibition at 10 µM (MAO-A) of 41% and an IC50 [4] of 1040 nM. It also gave a Ki [4] of 662 nM, an IC50 [5] of 6950 nM and a Ki (Orexin receptor type 2 [1]) of 0.07 nM. It also gave an inhibition at 10 µM (MAO-B) of 31%, an AUC [6] of 9 µM·h and an IC50 [7] of 292 nM. It also gave a Cmax [8] of 2300 nM, an IC50 (D(3) dopamine receptor) of 9540 nM and a Ki (D(3) dopamine receptor) of 3240 nM. It also gave an inhibition at 1 µM (hERG (KCNH2) [9]) of 17%, an inhibition at 10 µM [10] of 1% and an IC50 (Mu-type opioid receptor) of 5020 nM. It also gave a Ki (Mu-type opioid receptor) of 2040 nM, an efflux ratio (MDR1 (P-gp, ABCB1)) of 6.4 and an IC50 (Orexin receptor type 2 [11]) of 12 nM. It also gave an inhibition at 0.1 µM (hERG (KCNH2) [12]) of 12%, an inhibition at 0.01 µM (hERG (KCNH2) [13]) of 3% and an inhibition at 10 µM (hERG (KCNH2) [14]) of 58%. It also gave an IC50 [15] of 2300 nM, a Ki [15] of 1310 nM and a fraction unbound [16] of 0.032. The IC50 [17] was 8210 nM, the Ki [17] was 6820 nM and the IC50 [18] was 2530 nM. For the same compound, the Ki [18] was 866 nM, the Ki [2] was 94.5 nM and the IC50 [19] was 2400 nM. It also gave a Ki [19] of 2280 nM, a Ratio (Nucleic Acid) of 0.2% and a fraction unbound [20] of 0.047. The logP [21] was 3.6 and the inhibition at 10 µM [22] was 24%.

For `Cc1cc(C)cc(-c2cnc(-c3cccnc3)c(C(=O)N(C)Cc3ccc4nccnc4c3)c2)c1`, the Ki (Orexin receptor type 2 [1]) was 78.5 nM, the Ratio Ki (Homo sapiens) was 92 and the Ki [2] was 7250 nM.

`COc1ccc(CNC(=O)c2cc(-c3cc(Cl)cc(Cl)c3)cnc2-c2cccnc2)cc1OC.Cl` gave a half-life [23] of 54 min, a clearance [24] of 39 mL/min/kg and a bioavailability [25] of 55%. The Kp at 1 h [26] was 0.19.

With `COc1ccc(CNC(=O)c2cc(-c3cc(C(F)(F)F)cc(C(F)(F)F)c3)cnc2-c2cccnc2)cc1OC` the Ki (Orexin receptor type 2 [1]) was 121 nM, the Ratio Ki (Homo sapiens) was 537 and the Ki [2] was 65000 nM.

`COc1ccc(CNC(=O)c2cc(-c3cc(C)cc(C)c3)cnc2-c2cccnc2)cc1` gave a Ki (Orexin receptor type 2 [1]) of 22 nM, a Ratio Ki (Homo sapiens) of 135 and a Ki [2] of 2980 nM.

`Cc1cc(C)cc(-c2cnc(-c3cccnc3)c(C(=O)NCc3ccc4c(c3)CCN4C)c2)c1` showed a Ki (Orexin receptor type 2 [1]) of 3 nM, a Ratio Ki (Homo sapiens) of 91 and a Ki [2] of 273 nM.

Work on `COc1ccc(CNC(=O)c2cc(-c3cc(C)cc(F)c3)cnc2-c2cccnc2)cc1OC` yielded a Ki (Orexin receptor type 2 [1]) of 0.8 nM, a Ratio Ki (Homo sapiens) of 1340 and a Ki [2] of 1070 nM.

For `COc1ccc(CNC(=O)c2cc(-c3cc(C)cc(C)c3)cnc2-c2cccnc2)cc1OC`, the Ki (Orexin receptor type 2 [1]) was 0.7 nM, the bioavailability [27] was 12% and the clearance [28] was 66 mL/min/kg. It also gave a Ratio Ki (Homo sapiens) of 660 and a Ki [2] of 462 nM.

For `COc1ccc(CNC(=O)c2cc(-c3cc(F)cc(F)c3)cnc2-c2cccnc2)cc1OC`, the Ki (Orexin receptor type 2 [1]) was 8.3 nM, the Ratio Ki (Homo sapiens) was 620 and the Ki [2] was 5150 nM.

`COc1cccc(CNC(=O)c2cc(-c3cc(C)cc(C)c3)cnc2-c2cccnc2)c1` showed a Ki (Orexin receptor type 2 [1]) of 40.5 nM, a Ratio Ki (Homo sapiens) of 83 and a Ki [2] of 3350 nM.

For `Cc1cc(C)cc(-c2cnc(-c3cccnc3)c(C(=O)NCc3ccc(C(F)(F)F)c(F)c3)c2)c1`, the Ki (Orexin receptor type 2 [1]) was 4.1 nM, the Ratio Ki (Homo sapiens) was 58 and the Ki [2] was 236 nM.

With `Cc1cc(C)cc(-c2cnc(-c3cccnc3)c(C(=O)NCc3ccc(F)c(C)c3)c2)c1` the Ki (Orexin receptor type 2 [1]) was 18 nM, the Ratio Ki (Homo sapiens) was 61 and the Ki [2] was 1100 nM.
